Here are results for 13 compounds from ChEMBL document CHEMBL4138290, “Highly Oxidized Guaianolide Sesquiterpenoids with Potential Anti-inflammatory Activity from Chrysanthemum indicum” (J Nat Prod, 2018).

Active and inactive are the calls of the source. The rule behind the calls is not given here.

In general, IC50 refers to the concentration at which inhibition is half-maximal.

Data set [1] has as its system RAW264.7. The data set is described as follows: Antiinflammatory activity in mouse RAW264.7 cells assessed as inhibition of LPS-induced NO production after 18 hrs by Griess assay. The note with it: RAW264.7, 18 h. The data set is classed as functional, cell-based. In outline:
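RAW264.7 murine macrophages (DMEM, 10% FBS, pen-strep, 37 °C, 5% CO2) seeded 6 × 10^4 cells/well for 18 h. Compound added with 1 μg/mL LPS for 18 h. Supernatant nitrite read with Griess reagent (10 min, OD 540 nm). Inhibition relative to DMSO-only control. L-NMMA as positive control. IC50 is mean ± SD of three independent experiments.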
On the technique in general: Nitrite, measured by Griess reagent, commonly stands in for NO production.

For data set [2], the system named is RAW264.7. The data set is described as follows: Cytotoxicity against LPS-induced mouse RAW264.7 cells assessed as reduction in cell viability at 6.25 uM after 18 hrs by MTT assay. Particulars: raw264.7, 18 h. Type of data set: cell-based. In outline:
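RAW264.7 cells were seeded at 5 × 10^3/well for 18 h, then exposed to compound at various concentrations with or without LPS (1.0 μg/mL) for 18 h. MTT (5 mg/mL, 20 μL) added for 4 h. Formazan dissolved in DMSO and read at 570 nm. Viability is relative to the DMSO-only control, set as 100%.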

In data set [3] the test system is RAW264.7. The data set is described as follows: Downregulation of COX-2 in LPS-induced mouse RAW264.7 cells at 2.5 uM by Western blot analysis. The data set is classed as functional, cell-based. In outline:
(§1)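 Western blot in RAW264.7 cells treated with compound under LPS (1 μg/mL) stimulation. Cells lysed in 1% RIPA and protein quantified by BCA. SDS-PAGE, PVDF transfer, 5% skim milk block for 2 h at 25 °C, primary antibody 12 h at 4 °C, then secondary at room temperature.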
In general terms: Immunoblotting shows a protein as a band on a membrane.

Data set [4] concerns RAW264.7. As to the kind of experiment: Downregulation of iNOS in LPS-induced mouse RAW264.7 cells at 2.5 uM by Western blot analysis. The data set is classed as functional, cell-based. In outline: as §1
In data set [5] the test system is RAW264.7. As to the kind of experiment: Inhibition of NF-kappaB in LPS-induced mouse RAW264.7 cells assessed as decrease in STAT3 phosphorylation at 1.25 to 5 uM by Western blot analysis. The data set is classed as cell-based. In outline:
as §1

The subject of data set [6] is RAW264.7. As to the kind of experiment: Downregulation of total NF-kappaB level in LPS-induced mouse RAW264.7 cells at 1.25 to 5 uM by Western blot analysis. The data set is classed as functional, cell-based. In outline: as §1
For data set [7], the target named is Transcription factor p65 (Mus musculus) (UniProt Q04207). The data set is described as follows: Inhibition of LPS-induced NF-kB p65 nuclear translocation in mouse RAW264.7 cells at 1.25 to 5 uM by Western blot analysis. The data set is classed as cell-based. In outline: as §1
Chain of Transcription factor p65 (Mus musculus) (Q04207 whole entry): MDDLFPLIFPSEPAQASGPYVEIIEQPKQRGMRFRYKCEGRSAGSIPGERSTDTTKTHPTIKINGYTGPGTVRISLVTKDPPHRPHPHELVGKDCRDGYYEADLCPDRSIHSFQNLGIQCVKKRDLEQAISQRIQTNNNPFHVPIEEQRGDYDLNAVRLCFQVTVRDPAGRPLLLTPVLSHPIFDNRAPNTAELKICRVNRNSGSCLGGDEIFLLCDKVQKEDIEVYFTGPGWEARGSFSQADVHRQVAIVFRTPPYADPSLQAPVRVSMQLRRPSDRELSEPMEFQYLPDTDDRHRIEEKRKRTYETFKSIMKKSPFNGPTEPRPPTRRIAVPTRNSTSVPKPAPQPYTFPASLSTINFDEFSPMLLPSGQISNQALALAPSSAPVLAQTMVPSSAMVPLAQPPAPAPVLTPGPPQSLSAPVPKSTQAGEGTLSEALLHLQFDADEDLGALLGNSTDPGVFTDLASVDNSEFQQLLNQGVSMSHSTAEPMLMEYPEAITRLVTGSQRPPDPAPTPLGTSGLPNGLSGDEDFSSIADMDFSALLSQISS
For data set [8], the system named is RAW264.7. As to the kind of experiment: Inhibition of ERK phosphorylation in LPS-induced mouse RAW264.7 cells at 1.25 to 5 uM incubated with compound for 1 hr followed by LPS stimulation measured after 4 hrs by Western blot analysis. Type of data set: cell-based. In outline: (§2)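 Western blot of MAPK phosphorylation in RAW264.7 cells. Cells pretreated with or without compound (1.25, 2.5, 5.0 μM) for 1 h, then LPS (0.1 μg/mL) for 4 h. Lysed in 1% RIPA, BCA protein assay, SDS-PAGE, PVDF, milk block 2 h at 25 °C, primary antibody 12 h at 4 °C, then secondary at room temperature.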

The test system of data set [9] is RAW264.7. As to the kind of experiment: Inhibition of JNK phosphorylation in LPS-induced mouse RAW264.7 cells at 1.25 to 5 uM incubated with compound for 1 hr followed by LPS stimulation measured after 4 hrs by Western blot analysis. The data set is classed as cell-based. In outline: as §2
In data set [10] the target is MAP kinase p38 (Mus musculus) (UniProt P47811+O08911+Q9WUI1+Q9Z1B7). As to the kind of experiment: Inhibition of p38 phosphorylation in LPS-induced mouse RAW264.7 cells at 1.25 to 5 uM incubated with compound for 1 hr followed by LPS stimulation measured after 4 hrs by Western blot analysis. The data set is classed as cell-based. In outline:
as §2

Take `C=C1C(=O)O[C@H]2[C@H]1C[C@@H](OC(=O)/C(C)=C\C)[C@@](C)(O)[C@]13O[C@H]1[C@H]1O[C@@]1(C)[C@H]23`: the IC50 with RAW264.7 [1] was found to be 4 µM.

Consider `C=C1C(=O)O[C@H]2[C@H]1CC[C@@](C)(O)[C@]13O[C@H]1[C@@H](O)[C@](C)(O)[C@H]23`, for which, in the data set on RAW264.7 [1], the IC50 was 21.5 µM.

As to `C=C1C(=O)O[C@H]2[C@@H]1[C@@H](OC(=O)C=C(C)C)C[C@@](C)(O)[C@@]13C=C[C@@](C)(OO1)[C@H]23`, the IC50 in the data set with RAW264.7 [1] is 7.2 µM.

As to `CNC(=N)NCCC[C@H](N)C(=O)O` [TILARGININE], the half-maximal inhibitory concentration (IC50) with RAW264.7 [1] was 25.8 µM.

As to `C=C1C(=O)O[C@H]2[C@H]1CC[C@@](C)(O)[C@]13C=C[C@](C)([C@@H]21)[C@]1(C3)C(=O)O[C@H]2[C@H]1CC[C@@](C)(O)[C@]13O[C@H]1[C@@H](O)[C@](C)(O)[C@H]23`, the IC50 in the data set on RAW264.7 [1] was above 50 µM.

For `C=C1C(=O)O[C@H]2[C@H]1C[C@@H](OC(=O)/C(C)=C\C)[C@@](C)(O)[C@@]13O[C@@H]1[C@@H]1O[C@]1(C)[C@H]23`, the IC50 with RAW264.7 [1] is 1.4 µM. In the data set with RAW264.7 [2], the Activity entry is given as “Non-Toxic”. Further, the result with RAW264.7 [3], in the data set with RAW264.7 [4] and in the data set with RAW264.7 [6] was Active. For the same compound, the inhibition entry (in the data set with RAW264.7 [5]; in [7]; with RAW264.7 [8]; in the data set on RAW264.7 [9]; in data set [10]) was “Active” throughout.

Consider `C=C1C(=O)O[C@H]2[C@@H]1[C@@H](OC(=O)/C(C)=C/C)C[C@@](C)(O)[C@@]13C=C[C@@](C)(OO1)[C@H]23`, for which, in the data set on RAW264.7 [1], the IC50 came to 3.4 µM.

With `C=C1C(=O)O[C@H]2[C@H]1C[C@@H](OC(=O)/C(C)=C/C)[C@@](C)(O)[C@]13O[C@H]1[C@H]1O[C@@]1(C)[C@H]23`, in the data set on RAW264.7 [1], the IC50 stood at 6.3 µM.

Consider `C=C1C(=O)O[C@H]2[C@H]1C[C@@H](OC(=O)/C(C)=C/C)[C@@](C)(O)[C@@]13O[C@@H]1[C@@H]1O[C@]1(C)[C@H]23`, for which the IC50 in the data set on RAW264.7 [1] was found to be 3.9 µM.

Regarding `C=C1C(=O)O[C@H]2[C@H]1C[C@@H](OC(=O)/C(C)=C\C)[C@@](C)(O)[C@]13O[C@H]1[C@@H](O)[C@@](C)(O)[C@H]23`, in the data set with RAW264.7 [1], the IC50 worked out at 7.1 µM.

In the case of `C=C1C(=O)O[C@H]2[C@H]1C[C@@H](OC(=O)C=C(C)C)[C@@](C)(O)[C@@]13O[C@@H]1[C@@H]1O[C@]1(C)[C@H]23`, the IC50 in the data set on RAW264.7 [1] stood at 4.8 µM.

With `C=C(C)C(=O)O[C@@H]1C[C@H]2C(=C)C(=O)O[C@@H]2[C@H]2[C@](C)(O)[C@@H](Cl)[C@@H]3O[C@@]32[C@]1(C)O`, the 50% inhibitory concentration (IC50) with RAW264.7 [1] came to 9.7 µM.

On to `C=C1C(=O)O[C@H]2[C@H]1CC[C@@](C)(O)[C@]13C=C[C@](C)([C@@H]21)[C@]1(C3)C(=O)O[C@H]2[C@H]1CC[C@@](C)(O)[C@]13O[C@H]1[C@@H](O)[C@@](C)(O)[C@H]23`, for which the half-maximal inhibitory concentration (IC50) in the data set on RAW264.7 [1] was above 50 µM.
